{
  "source": "paper PMC6085501",
  "about": "(EBioMedicine, 2018)",
  "key": {"[1]": {"molecular_target": "Glucose regulated protein 78 kDa (GRP78), recombinant protein immobilised for SPR (UniProt P11021)", "sequence (P11021 19-654)": "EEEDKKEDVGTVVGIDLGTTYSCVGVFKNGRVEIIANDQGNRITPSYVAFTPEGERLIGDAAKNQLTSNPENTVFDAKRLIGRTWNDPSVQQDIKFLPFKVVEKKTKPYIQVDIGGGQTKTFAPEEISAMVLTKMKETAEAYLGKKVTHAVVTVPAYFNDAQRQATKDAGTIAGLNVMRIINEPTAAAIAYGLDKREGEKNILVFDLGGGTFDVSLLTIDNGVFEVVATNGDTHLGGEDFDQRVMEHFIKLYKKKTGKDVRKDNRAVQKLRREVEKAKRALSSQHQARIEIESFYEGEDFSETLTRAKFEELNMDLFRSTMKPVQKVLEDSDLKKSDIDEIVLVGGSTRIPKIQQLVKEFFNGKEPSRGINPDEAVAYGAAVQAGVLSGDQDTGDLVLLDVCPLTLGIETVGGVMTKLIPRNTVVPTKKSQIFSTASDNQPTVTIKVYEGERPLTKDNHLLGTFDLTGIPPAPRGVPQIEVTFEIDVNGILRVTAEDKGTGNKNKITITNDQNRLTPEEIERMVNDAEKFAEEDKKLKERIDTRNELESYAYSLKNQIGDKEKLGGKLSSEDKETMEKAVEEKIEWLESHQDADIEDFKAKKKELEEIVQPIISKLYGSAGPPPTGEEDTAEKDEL", "assay": "SPR"}, "[2]": {"tested_on": "human HBT 3477 breast cancer", "settings": "250 μg/mouse, nude mice; cited from earlier work"}, "HUVECs": {"tested_on": "HUVECs", "assay": "Cell Death Detection ELISA", "type": "cell-based, human", "settings": "100 μM, 24 h", "in_short": "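HUVECs (passages 5–10) seeded at 1–1.5 × 10^4 cells/well and pre-starved 3 h in 2% FBS medium. Co-treated with 100 μM test peptide plus 15 ng/ml VEGF for 24 h. Apoptosis read as cytoplasmic histone-associated DNA fragments by photometric ELISA at 405 nm. Fold change taken against VEGF-only cells set as 1. Mean ± SEM, at least three independent experiments, ANOVA.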"}, "Cell-surface GRP78": {"tested_on": "Cell-surface GRP78", "settings": "ISM protein as ligand of cell-surface GRP78; cited from earlier work"}},
  "data": [
    {"molecule": "BC71, cyclic peptide c[(bA)(k)RKD(2-D-Nal)]", "values": [
      {"measurement": "Kd", "setting": "[1]", "value": 211, "unit": "µM"}
    ]},
    {"molecule": "cilengitide", "values": [
      {"measurement": "suppression of tumor growth as single agent", "setting": "[2]", "value": "ineffective"}
    ]},
    {"molecule": "cyclo(KRAAF) [GR35]", "values": [
      {"measurement": "proapoptotic activity towards HUVECs (in words)", "setting": "HUVECs", "value": "significantly reduced its proapoptotic activity"}
    ]},
    {"molecule": "cyclo(KRKDF) [GR16]", "values": [
      {"measurement": "apoptosis, relative fold change", "setting": "HUVECs; HUVECs, Cell Death Detection ELISA, Fig. 1a legend", "value": "over 1.4"}
    ]},
    {"molecule": "ISM: secreted proapoptotic protein, high-affinity ligand of cell-surface GRP78 (protein, UniProt B1AKI9 30-464, looked up) Isthmin-1: ADGPDAAAGNASQAQLQNNLNVGSDTTSETSFSLSKEAPREHLDHQAAHQPFPRPRFRQETGHPSLQRDFPRSFLLDLPNFPDLSKADINGQNPNIQVTIEVVDGPDSEADKDQHPENKPSWSVPSPDWRAWWQRSLSLARANSGDQDYKYDSTSDDSNFLNPPRGWDHTAPGHRTFETKDQPEYDSTDGEGDWSLWSVCSVTCGNGNQKRTRSCGYACTATESRTCDRPNCPGIEDTFRTAATEVSLLAGSEEFNATKLFEVDTDSCERWMSCKSEFLKKYMHKVMNDLPSCPCSYPTEVAYSTADIFDRIKRKDFRWKDASGPKEKLEIYKPTARYCIRSMLSLESTTLAAQHCCYGDNMQLITRGKGAGTPNLISTEFSAELHYKVDVLPWIICKGDWSRYNEARPPNNGQKCTESPSDEDYIKQFQEAREY", "values": [
      {"measurement": "Kd", "setting": "Cell-surface GRP78", "value": 0.0086, "unit": "µM"}
    ]}
  ]
}
